Test results published in ChEMBL document CHEMBL4602735, “Discovery of (1H-Pyrazolo[3,4-c]pyridin-5-yl)sulfonamide Analogues as Hepatitis B Virus Capsid Assembly Modulators by Conformation Constraint” (J Med Chem, 2020).
Values belong to the compound of their own block, whether it stands above or below them. Active and inactive are the calls of the source. No cut-off for these calls is given here.

Tests used:
Hepatitis B virus [1] = assay: Antiviral activity against HBV infected in human HepAD38 cells; assay type: functional, organism-based
Hepatitis B virus [2] = assay: Inhibition of HBsAg secretion in HBV infected human HepG2.2.15 cells at 2 uM for 4 days by ELISA; assay type: functional, organism-based; settings: HepG2 2.2.15
Summary of the method: (§1)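 HepAD38 or HepG2.2.15 cells were treated at 2 µM for 4 days, with medium replaced every 2 days. Intracellular and extracellular DNA and RNA were quantified by qPCR or qRT-PCR, and HBeAg and HBsAg by ELISA. Results were compared with DMSO vehicle as mean ± SD, using a two-tailed t-test.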

Hepatitis B virus [3] = assay: Inhibition of HBsAg secretion in HBV infected human HepAD38 cells at 2 uM for 4 days by ELISA; assay type: functional, organism-based; summary of the method: as §1
Hepatitis B virus [4] = assay: Antiviral activity against HBV infected in human HepAD38 cells assessed as inhibition of intracellular viral RNA accumulation at 2 uM for 4 days by qPCR or qRT-PCR relative to control; assay type: functional, organism-based; summary of the method: as §1
Hepatitis B virus [5] = assay: Antiviral activity against HBV infected in human HepAD38 cells assessed as inhibition of intracellular viral DNA accumulation at 2 uM for 4 days by qPCR or qRT-PCR relative to control; assay type: functional, organism-based; summary of the method: as §1
Hepatitis B virus [6] = assay: Antiviral activity against HBV infected in human HepG2.2.15 cells assessed as inhibition of intracellular viral DNA accumulation at 2 uM for 4 days by qPCR or qRT-PCR relative to control; assay type: functional, organism-based; settings: HepG2 2.2.15; summary of the method: as §1
[7] = Solubility in water at 1 mg at 25 degC by HPLC analysis; assay type: physicochemical
Summary of the method: (§2)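 Solubility determined in water or 0.067 M phosphate buffer at pH 5.8, 6.8 and 7.4. Values are reported in mg/mL; ND means below the detection limit.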

[8] = Solubility in pH 5.8 phosphate buffer at 1 mg at 25 degC by HPLC analysis; assay type: physicochemical; summary of the method: as §2
[9] = Solubility in pH 6.8 phosphate buffer at 1 mg at 25 degC by HPLC analysis; assay type: physicochemical; settings: BLD = below limit of detection; summary of the method: as §2
Hepatitis B virus [10] = assay: Antiviral activity against HBV infected in human HepAD38 cells assessed as reduction in viral DNA levels incubated for 6 days by PCR analysis; assay type: functional, organism-based; settings: HePAD38, 144 h
[11] = Cytotoxicity in human HepAD38 cells assessed as induction of cell killing; assay type: cell-based
[12] = Intrinsic clearance in human liver microsomes; assay type: ADME, Microsome; settings: read-out: CLH
[13] = Intrinsic clearance in mouse liver microsomes; assay type: ADME, Microsome; settings: read-out: CLH
[14] = Selectivity index, ratio of CC50 for cytotoxicity in human HepAD38 cells assessed as induction of cell killing to EC50 for antiviral activity against HBV infected in human HepAD38 cells assessed as reduction in viral DNA levels incubated for 6 days by PCR analysis; assay type: toxicity, cell-based; settings: read-out: Ratio CC50/EC50
Hepatitis B virus [15] = assay: Antiviral activity against HBV infected in human HepG2.A64 cells containing reverse transcriptase L180M/T184L/M204V mutant assessed as reduction in viral replication incubated for 6 days by PCR analysis; assay type: functional, organism-based; settings: HepG2.A64, 144 h
Summary of the method: (§3)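 Wild-type HBV replication measured in HepAD38 and HepG2.2.15 cells, lamivudine/entecavir-resistant HBV in HepG2.A64 cells (rtL180M+rtT184L+rtM204V) and multidrug-resistant HBV in HepG2.1403F cells (rtL180M+rtM204V+rtS202G+rtN236T). Read-out is reduction of HBV DNA. EC50 is reported as mean ± SD.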

Hepatitis B virus [16] = assay: Antiviral activity against multidrug-resistant HBV infected in human HepG2.1403F cells assessed as reduction in viral replication incubated for 6 days by PCR analysis; assay type: functional, organism-based; settings: 144 h; summary of the method: as §3
Hepatitis B virus [17] = assay: Antiviral activity against HBV infected in human HepG2.2.15 cells assessed as reduction in viral DNA levels incubated for 6 days by PCR analysis; assay type: functional, organism-based; settings: HepG2 2.2.15, 144 h
[18] = Cytotoxicity in human HepG2 cells assessed as induction of cell killing; assay type: cell-based
Hepatitis B virus [19] = assay: Antiviral activity against HBV genotype D in hydrodynamic injection-based C57BL/6 mouse model of HBV infection assessed as inhibition of HBV replication at 100 mg/kg, po dosed once daily for 7 days by real-time PCR analysis; assay type: functional, organism-based
[20] = Cytotoxicity in human HepG2 cells assessed as induction of cell killing
Hepatitis B virus [21] = assay: Inhibition of HBeAg secretion in HBV infected human HepG2.2.15 cells at 2 uM for 4 days by ELISA relative to control; assay type: functional, organism-based; settings: HepG2 2.2.15; summary of the method: as §1
Hepatitis B virus [22] = assay: Antiviral activity against HBV infected in human HepAD38 cells assessed as inhibition of intracellular total viral RNA accumulation at 2 uM for 4 days by qPCR or qRT-PCR relative to control; assay type: functional; summary of the method: as §1
Hepatitis B virus [23] = assay: Induction of capsid assembly of recombinant HBV core protein 149 (1 to 149 residues) at 10 uM incubated overnight by electron microscopy
Summary of the method: (§4)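 Core protein N-terminal domain Cp149 (aa 1-149, 5 μM) incubated with compound (10 μM) or DMSO overnight at 37 °C in 150 mM NaCl, 50 mM HEPES, pH 7.4. Assembly is read by EM and by size-exclusion chromatography. In SEC, capsids elute early (about 1.08 mL) and dimers late (about 1.97 mL). Peak AUCs and the capsid/dimer AUC ratio are calculated.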

Hepatitis B virus [24] = assay: Induction of capsid assembly of recombinant HBV core protein 149 (1 to 149 residues) at 10 uM incubated overnight by SEC analysis; summary of the method: as §4
Hepatitis B virus [25] = assay: Induction of capsid assembly of recombinant HBV core protein 149 (1 to 149 residues) assessed as capsid peak AUC at 10 uM incubated overnight by UV detector based analysis (reference value: 0.96); summary of the method: as §4
Hepatitis B virus [26] = assay: Induction of capsid assembly of recombinant HBV core protein 149 (1 to 149 residues) assessed as Cp dimer peak AUC at 10 uM incubated overnight by UV detector based analysis (reference value: 1.63); summary of the method: as §4
Hepatitis B virus [27] = assay: Induction of capsid assembly of recombinant HBV core protein 149 (1 to 149 residues) assessed as capsid peak AUC/Cp dimer peak AUC at 10 uM incubated overnight by UV detector based analysis (reference value: 0.59); summary of the method: as §4
[28] = Half life in mouse plasma by HPLC analysis; assay type: ADME, cell-free
Summary of the method: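 Prodrug incubated in plasma at 37 °C, with percent remaining determined by HPLC to derive half-life.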

[29] = Stability in pH 7.4 buffer assessed as compound remaining level at 37 degC by HPLC analysis; assay type: physicochemical
Summary of the method: (§5)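 Prodrug incubated in buffer (0.1 M HCl, pH 5.8, 6.8 or 7.4) at 37 °C; percent of compound remaining determined by HPLC; remaining percentage reported after 3 h, stability meaning no hydrolysis after 2 h.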

[30] = Stability in pH 6.8 buffer assessed as compound remaining level at 37 degC by HPLC analysis; assay type: physicochemical; summary of the method: as §5
[31] = Stability in pH 5.8 buffer assessed as compound remaining level at 37 degC by HPLC analysis; assay type: physicochemical; summary of the method: as §5
HepG2 2.2.15 = assay: Inhibition of reverse transcriptase in HBV infected in human HepG2.2.15 cells assessed as induction of intracellular viral RNA accumulation at 2 uM for 4 days by qPCR or qRT-PCR relative to control; assay type: cell-based; settings: Hepatitis B virus

solubility [7]: 4200 µg/mL | solubility [8]: 7930 µg/mL | solubility [9]: Bld
Compound: Cc1cc(Nc2nn(C3CC3)c3cnc(S(=O)(=O)N4CCC(OC(=O)CN(C)C)CC4)cc23)ccc1F.O=C(O)/C=C\C(=O)O

EC50 (Hepatitis B virus [10]): 42 nM | microsomal CLint [12]: 38 µL/min/mg | microsomal CLint [13]: 53.5 µL/min/mg
Compound: Cc1cc(Nc2nn(C3CC3)c3cnc(S(=O)(=O)N4CCOCC4)cc23)ccc1F
CC50 [11]: > 100000 nM

half-life [28]: 1.29 h | Stability [29]: 74.2% | Stability [30]: 67.6% | Stability [31]: 88.3%
Compound: Cc1cc(Nc2nn(C3CC3)c3cnc(S(=O)(=O)N4CCC(OC(=O)CN)CC4)cc23)ccc1F.O=C(O)C(F)(F)F

The next lines start with the compound.

Compound: COc1ccccc1/C(Br)=C(\NC(=O)c1ccc([N+](=O)[O-])cc1)C(=O)N1CCCCC1
EC50 (Hepatitis B virus [1]): 130 nM | inhibition (Hepatitis B virus [2]): inactive | inhibition (Hepatitis B virus [3]): inactive | inhibition (Hepatitis B virus [4]): Active | inhibition (Hepatitis B virus [5]): Active | inhibition (Hepatitis B virus [6]): Active

Compound: Cc1cc(Nc2nn(C3CC3)c3ccc(S(=O)(=O)N4CCOCC4)cc23)ccc1F
EC50 (Hepatitis B virus [10]): 57 nM | CC50 [11]: > 100000 nM | microsomal CLint [12]: 41 µL/min/mg | microsomal CLint [13]: 26.9 µL/min/mg

Compound: CC[C@@H](C)NS(=O)(=O)c1ccc(F)c(C(=O)Nc2ccc(F)c(F)c2)c1
EC50 (Hepatitis B virus [10]): 310 nM | selectivity ratio at 144 h [14]: 129 | EC50 (Hepatitis B virus [15]): 48 nM | EC50 (Hepatitis B virus [16]): 74 nM | EC50 (Hepatitis B virus [17]): 280 nM | CC50 [18]: 39800 nM | Activity (Hepatitis B virus [19]): inactive | CC50 [20]: 39800 nM

Compound: CCOC(=O)C1=C(CN2CCOCC2)NC(c2nccs2)=NC1c1ccc(F)cc1Br (stereo not drawn)
EC50 (Hepatitis B virus [10]): 13 nM | inhibition (Hepatitis B virus [2]): inactive | inhibition (Hepatitis B virus [3]): inactive | inhibition (Hepatitis B virus [21]): Active | inhibition (Hepatitis B virus [4]): Active | inhibition (Hepatitis B virus [5]): Active | inhibition (Hepatitis B virus [6]): Active | inhibition (Hepatitis B virus [22]): Active | EC50 (Hepatitis B virus [15]): 6.3 nM | EC50 (Hepatitis B virus [16]): 42 nM | EC50 (Hepatitis B virus [17]): 6.6 nM

Compound: O=S(=O)(c1ccc2c(c1)c(Nc1cc(F)c(F)c(F)c1)nn2C1CC1)N1CCC(O)CC1
EC50 (Hepatitis B virus [10]): 270 nM | CC50 [11]: 100000 nM | Activity (Hepatitis B virus [23]): Active | Activity (Hepatitis B virus [24]): Active | AUC (Hepatitis B virus [25]): 0.56 | AUC (Hepatitis B virus [26]): 0.39 | AUC (Hepatitis B virus [27]): 1.43

Compound: Nc1ccn([C@@H]2CS[C@H](CO)O2)c(=O)n1 [LAMIVUDINE]
EC50 (Hepatitis B virus [10]): 70 nM | inhibition (HepG2 2.2.15): Active | EC50 (Hepatitis B virus [15]): > 10000 nM | EC50 (Hepatitis B virus [16]): > 10000 nM | EC50 (Hepatitis B virus [17]): 3.8 nM | CC50 [18]: > 100000 nM
